Measurements pooled from the literature.
Protocols differ between the studies behind these lines.
MTNR1A: Melatonin receptor type 1A (MTNR1A, Homo sapiens, UniProt P48039)

For `CCC(N)Cc1cc(OC)c(COC)cc1OC` (centres unmarked), the Emax was 82% (5-hydroxytryptamine receptor 2C (HTR2C, Homo sapiens, UniProt P28335); G protein activation, agonist, BRET).
For `CN[C@@]1(c2ccccc2Cl)CCCCC1=O`, the inhibition was 11% (Fatty-acid amide hydrolase 1 (FAAH, Homo sapiens, UniProt O00519); enzyme activity, inhibitor; 30 µM).
`Cc1nn(C)cc1-c1nc2c(N3CCN(Cc4ccc(Cl)cc4)CC3)c(Cl)cnc2[nH]1` gave a remaining binding of 47% (Tyrosine-protein kinase receptor Tie-1 (TIE1, Homo sapiens, UniProt P35590); binding, competition with immobilised ligand; 1 µM).
`COc1ccc2[nH]cc(CCNC(=O)CI)c2c1` gave an Emax of 103% (MTNR1A; cAMP, agonist, TR-FRET; CHO-K1; 20 min).
With `C#Cc1n[nH]c2c(-c3cn([C@@H](C)c4ccccn4)c(=O)[nH]c3=O)cc(F)cc12` the inhibition was 1.4% (Aurora kinase C (AURKC, Homo sapiens, UniProt Q9UQB9); enzyme activity, inhibitor; 0.1 µM).
`Nc1ncc(-c2nc(N3CCOCC3)nc(N3CCOCC3)n2)c(C(F)F)n1` has a remaining binding of 72% (Serine/threonine-protein kinase SIK3 (SIK3, Homo sapiens, UniProt Q9Y2K2); binding, competition with immobilised ligand; 10 µM).
`CCN(CC)CCCC[C@H](NC(=O)[C@H](CC(C)C)NC(=O)[C@H](C)NC(=O)[C@H](Cc1ccccc1)NC(=O)c1ccc(C(C)(C)C)cc1)C(=O)N[C@@H](CO)C(=O)OC` gave a remaining binding of 92.1% (MTNR1A; ligand displacement, radioligand; 10 µM).
For `COc1ncccc1-c1cnn2ccc(N3CCN(C(=O)OC(C)C)CC3)nc12`, the remaining binding was 3.5% (BMP-2-inducible protein kinase (BMP2K, Homo sapiens, UniProt Q9NSY1); binding, competition with immobilised ligand; 1 µM).
